The IC50 is the concentration needed to halve the response being measured. As usually defined, the Ki is the equilibrium dissociation constant of an inhibitor or competing ligand from its target. By Km is commonly meant the substrate concentration at which the rate is half of its maximum.

The target of series [1] is T1, Trans-sialidase (Trypanosoma cruzi, UniProt Q26964).
T1 sequence (Q26964 whole entry): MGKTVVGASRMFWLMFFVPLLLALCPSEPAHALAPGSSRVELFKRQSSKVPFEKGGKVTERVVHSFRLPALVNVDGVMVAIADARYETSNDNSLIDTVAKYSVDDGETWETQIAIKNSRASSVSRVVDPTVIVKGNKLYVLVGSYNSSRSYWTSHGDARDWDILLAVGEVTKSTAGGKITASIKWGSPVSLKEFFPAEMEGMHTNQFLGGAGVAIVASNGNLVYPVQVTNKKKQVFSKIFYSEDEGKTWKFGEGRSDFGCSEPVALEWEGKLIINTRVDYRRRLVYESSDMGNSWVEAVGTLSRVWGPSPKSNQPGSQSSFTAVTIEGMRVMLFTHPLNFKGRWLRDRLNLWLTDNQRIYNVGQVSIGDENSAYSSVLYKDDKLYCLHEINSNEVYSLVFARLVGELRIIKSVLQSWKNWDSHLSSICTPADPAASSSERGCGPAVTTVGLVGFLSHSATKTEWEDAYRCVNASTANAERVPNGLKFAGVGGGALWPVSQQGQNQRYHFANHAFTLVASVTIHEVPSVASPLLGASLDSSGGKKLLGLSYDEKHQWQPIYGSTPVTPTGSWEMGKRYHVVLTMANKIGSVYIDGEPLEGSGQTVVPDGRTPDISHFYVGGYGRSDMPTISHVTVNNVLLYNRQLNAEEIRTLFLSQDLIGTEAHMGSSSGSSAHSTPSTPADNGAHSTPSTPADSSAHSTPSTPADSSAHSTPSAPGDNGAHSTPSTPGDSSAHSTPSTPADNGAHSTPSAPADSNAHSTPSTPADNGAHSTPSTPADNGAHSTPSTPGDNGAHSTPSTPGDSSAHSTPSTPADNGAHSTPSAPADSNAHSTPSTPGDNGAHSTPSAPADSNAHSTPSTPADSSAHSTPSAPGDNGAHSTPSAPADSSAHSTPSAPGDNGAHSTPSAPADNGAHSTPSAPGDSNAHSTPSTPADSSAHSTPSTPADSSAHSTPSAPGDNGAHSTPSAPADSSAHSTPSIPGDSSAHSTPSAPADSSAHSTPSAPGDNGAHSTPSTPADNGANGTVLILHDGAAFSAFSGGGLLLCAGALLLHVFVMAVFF
Nature of the series: Inhibition of recombinant HisA-tagged Trypanosoma cruzi trans-sialidase expressed in Escherichia coli BL21 (DE3) using MuNANA as substrate pretreated for 10 mins followed by substrate addition by fluorescence assay. The method in brief:
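Continuous fluorometric hydrolysis assay at 35°C in 20mM Tris-HCl, 50mM NaCl, pH 7.5, 0.01% Triton X100. TcTS (50 µg/mL) was preincubated 10 min with at least seven inhibitor levels (1 µM–15 mM), then MuNANA (200 µM) was added. 4-Methylumbelliferone was read at ex 360/em 460 nm, with rate taken as the linear-region slope. IC50 was set at 50% activity loss versus the no-inhibitor control; n=3 independent experiments.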

The target in series [2] is T1, Trans-sialidase. The experiment in a line: Non-competitive inhibition of recombinant HisA-tagged Trypanosoma cruzi trans-sialidase expressed in Escherichia coli BL21 (DE3) using varying levels of MuNANA as substrate by Lineweaver-burk plot analysis. The method in brief:
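TcTS residual hydrolytic activity was measured with MuNANA at 0–400 µM across several set inhibitor concentrations, using the fluorometric method at 35°C and pH 7.5. Km/Vmax came from nonlinear fitting. Ki was fitted with competitive, non-competitive, uncompetitive and mixed models, and the best-fitting model was assigned as the mode. Lineweaver-Burk double-reciprocal plots were made at each inhibitor level.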

Series [3] in a line: Selectivity ratio of IC50 for Clostridium perfringens neuraminidase to IC50 for recombinant HisA-tagged Trypanosoma cruzi trans-sialidase expressed in Escherichia coli BL21 (DE3).
Series [4] in a line: Selectivity ratio of IC50 for Streptococcus pneumoniae neuraminidase A to IC50 for recombinant HisA-tagged Trypanosoma cruzi trans-sialidase expressed in Escherichia coli BL21 (DE3).
In another series the target is Sialidase A (Streptococcus pneumoniae, UniProt P62575). The experiment in a line: Inhibition of Streptococcus pneumoniae neuraminidase A using MuNANA as substrate pretreated for 10 mins followed by substrate addition by fluorescence assay.
Another series addresses T2, Sialidase (Clostridium perfringens, UniProt P10481).
T2 sequence (P10481 whole entry): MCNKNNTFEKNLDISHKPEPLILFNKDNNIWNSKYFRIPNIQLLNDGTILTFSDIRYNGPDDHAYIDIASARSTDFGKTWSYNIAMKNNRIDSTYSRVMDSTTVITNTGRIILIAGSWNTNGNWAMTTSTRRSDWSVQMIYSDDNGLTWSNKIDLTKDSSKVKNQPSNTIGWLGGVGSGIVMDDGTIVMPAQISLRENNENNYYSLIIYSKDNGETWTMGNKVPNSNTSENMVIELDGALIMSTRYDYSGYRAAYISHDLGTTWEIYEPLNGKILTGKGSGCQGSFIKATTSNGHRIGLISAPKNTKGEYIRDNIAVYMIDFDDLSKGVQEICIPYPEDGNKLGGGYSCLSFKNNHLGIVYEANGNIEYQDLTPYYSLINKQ
Nature of the series: Inhibition of Clostridium perfringens neuraminidase using MuNANA as substrate pretreated for 10 mins followed by substrate addition by fluorescence assay.

The target in series [5] is T1, Trans-sialidase. The experiment in a line: Inhibition of recombinant Trypanosoma cruzi trans-sialidase expressed in Escherichia coli BL21 (DE3) using MuNANA as substrate after 10 mins in presence of [D-glucose-1-14C]lactose by liquid scintillation counting method.
The target in series [6] is T1, Trans-sialidase. The experiment in a line: Inhibition of Trypanosoma cruzi trans-sialidase. The method in brief:
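TcTS, point-mutated to aid crystallisation and expressed in E. coli BL21(DE3), at 50 µg/mL; pre-incubated 10 min at 35°C with ≥7 inhibitor levels (1 µM–15 mM). MuNANA (200 µM) then added. Buffer: 20 mM Tris-HCl, 50 mM NaCl, pH 7.5, 0.01% Triton X100. Continuous fluorescence (ex 360/em 460 nm), slope RFU/min. IC50 versus no-inhibitor control; n=3 independent experiments.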

Series [7] can be described thus: Solubility of the compound in pH 7.5 Tris-HCl buffer at >7.5 mM. Type of series: physicochemical.
Series [8] concerns the target T1, Trans-sialidase. Nature of the series: Inhibition of Trypanosoma cruzi trans-sialidase using CF3MuSA as substrate by UV/visible spectrophotometric method.
Compound in series [9]: OC[C@@H](O)[C@@H](O[C@@H]1O[C@H](CO)[C@H](O)[C@H](O)[C@H]1O)[C@H](O)[C@@H](O)CO
Nature of the series: Inhibition of recombinant HisA-tagged Trypanosoma cruzi trans-sialidase expressed in Escherichia coli BL21 (DE3) using 3-sialyl-lactose as donor measured after 15 mins by HPAEC-PAD.

Sequence of Sialidase A (P62575 whole entry): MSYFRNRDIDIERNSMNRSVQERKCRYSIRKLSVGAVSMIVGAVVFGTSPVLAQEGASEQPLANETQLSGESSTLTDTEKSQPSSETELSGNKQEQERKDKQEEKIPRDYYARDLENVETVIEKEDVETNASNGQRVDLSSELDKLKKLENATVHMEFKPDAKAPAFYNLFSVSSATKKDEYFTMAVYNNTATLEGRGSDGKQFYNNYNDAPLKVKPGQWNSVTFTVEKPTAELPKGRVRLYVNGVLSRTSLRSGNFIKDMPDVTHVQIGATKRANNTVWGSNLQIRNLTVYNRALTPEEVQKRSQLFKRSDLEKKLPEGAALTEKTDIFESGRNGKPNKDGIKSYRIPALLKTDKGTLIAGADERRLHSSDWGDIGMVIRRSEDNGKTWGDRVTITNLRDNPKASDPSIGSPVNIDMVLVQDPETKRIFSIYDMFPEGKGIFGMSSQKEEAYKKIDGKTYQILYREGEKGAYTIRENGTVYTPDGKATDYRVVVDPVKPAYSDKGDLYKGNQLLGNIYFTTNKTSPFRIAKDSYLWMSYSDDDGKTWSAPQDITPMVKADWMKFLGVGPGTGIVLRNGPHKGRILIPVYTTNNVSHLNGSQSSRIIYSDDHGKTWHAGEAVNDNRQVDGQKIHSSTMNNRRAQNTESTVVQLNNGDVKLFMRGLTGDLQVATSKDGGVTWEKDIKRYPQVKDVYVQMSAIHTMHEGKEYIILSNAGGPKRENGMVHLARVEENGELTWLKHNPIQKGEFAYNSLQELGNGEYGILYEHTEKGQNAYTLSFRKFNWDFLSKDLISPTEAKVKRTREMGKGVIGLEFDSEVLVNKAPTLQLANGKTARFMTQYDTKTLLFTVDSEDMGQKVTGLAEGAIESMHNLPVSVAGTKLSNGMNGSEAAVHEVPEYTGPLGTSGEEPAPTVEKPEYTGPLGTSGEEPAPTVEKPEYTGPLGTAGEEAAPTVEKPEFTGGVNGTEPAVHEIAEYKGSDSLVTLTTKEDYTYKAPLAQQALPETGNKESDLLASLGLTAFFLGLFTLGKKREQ

For `O=P(O)(O)C(Nc1cccc2ccccc12)c1ccc(C(F)(F)F)cc1` (racemic), the IC50 on Trans-sialidase [1] was 290 µM.

As to `CC(=O)Nc1ccc(C(Nc2cccc3ccccc23)P(=O)(O)O)cc1` (racemic), the Ki at Trans-sialidase [2] turned out to be 190 µM. At Trans-sialidase [1], the IC50 is 230 µM. As for `O=[N+]([O-])c1ccc(C(Nc2cccc3ccccc23)P(=O)(O)O)cc1` (racemic), the Ratio IC50 in [3] and in series [4] was 7 to 12 in each case. In addition, the 50% inhibitory concentration (IC50) on Sialidase A amounted to 1410 µM; on Trans-sialidase [1] it was 210 µM; at Sialidase, 2390 µM. Also, the Ki on Trans-sialidase [2] was 140 µM.

Regarding `O=P(O)(O)C(Nc1cccc2ccccc12)c1ccc(Cl)cc1` (racemic), the IC50 on Trans-sialidase [1] worked out at 710 µM.

`O=P(O)(O)C(Nc1ccc2ccccc2c1)c1ccccc1` (racemic): at Trans-sialidase [1], the IC50 worked out at 510 µM. Turning to `COc1ccc(C(Nc2cccc3ccccc23)P(=O)(O)O)cc1` (racemic), the half-maximal inhibitory concentration (IC50) at Trans-sialidase [1] was found to be 270 µM. In the case of `CC(=O)N[C@H]1[C@H]([C@H](O)[C@H](O)CO)OC(C(=O)O)=C[C@@H]1O` [NEU5AC2EN], the inhibition constant Ki at Trans-sialidase [5] amounted to 12300 µM. For the molecule `Cc1ncc(COP(=O)(O)O)c(C=O)c1O` [PYRIDOXAL PHOSPHATE ANHYDROUS], the affinity on Trans-sialidase [6], expressed as Ki, was 7300 µM. `O=P(O)(O)C(Nc1cccc2ccccc12)c1ccccc1` (racemic): the inhibition constant (Ki) on Trans-sialidase [2] amounted to 430 µM. For the same molecule, the IC50 on Trans-sialidase [1] was found to be 470 µM. `O=P(O)(O)C(Nc1ccccc1)c1ccccc1` (racemic): the solubility entry in [7] is recorded as “Soluble”. Moreover, the IC50 at Trans-sialidase [1] was above 7500 µM. For the molecule `O=P(O)(O)C(Nc1ccccc1-c1ccccc1)c1ccccc1` (racemic), the half-inhibitory concentration (IC50) at Trans-sialidase [1] worked out at 630 µM. As for `Cc1ccc(S(=O)(=O)Nc2ccc(C(=O)/C=C/c3ccc(O)c(O)c3)cc2)cc1`, at Trans-sialidase [8], the IC50 stood at 0.9 µM.

As to `O=P(O)(O)C(Nc1cccc2ccccc12)c1cc(C(F)(F)F)cc(C(F)(F)F)c1` (racemic), the half-inhibitory concentration (IC50) at Trans-sialidase [1] worked out at 2350 µM. `O=P(O)(O)C(Nc1cccc(-c2ccccc2)c1)c1ccccc1` (racemic): the IC50 at Trans-sialidase [1] is 5580 µM.

B1: Trans-sialidase (Trypanosoma cruzi), Q26964 (protein)
chain: MGKTVVGASRMFWLMFFVPLLLALCPSEPAHALAPGSSRVELFKRQSSKVPFEKGGKVTERVVHSFRLPALVNVDGVMVAIADARYETSNDNSLIDTVAKYSVDDGETWETQIAIKNSRASSVSRVVDPTVIVKGNKLYVLVGSYNSSRSYWTSHGDARDWDILLAVGEVTKSTAGGKITASIKWGSPVSLKEFFPAEMEGMHTNQFLGGAGVAIVASNGNLVYPVQVTNKKKQVFSKIFYSEDEGKTWKFGEGRSDFGCSEPVALEWEGKLIINTRVDYRRRLVYESSDMGNSWVEAVGTLSRVWGPSPKSNQPGSQSSFTAVTIEGMRVMLFTHPLNFKGRWLRDRLNLWLTDNQRIYNVGQVSIGDENSAYSSVLYKDDKLYCLHEINSNEVYSLVFARLVGELRIIKSVLQSWKNWDSHLSSICTPADPAASSSERGCGPAVTTVGLVGFLSHSATKTEWEDAYRCVNASTANAERVPNGLKFAGVGGGALWPVSQQGQNQRYHFANHAFTLVASVTIHEVPSVASPLLGASLDSSGGKKLLGLSYDEKHQWQPIYGSTPVTPTGSWEMGKRYHVVLTMANKIGSVYIDGEPLEGSGQTVVPDGRTPDISHFYVGGYGRSDMPTISHVTVNNVLLYNRQLNAEEIRTLFLSQDLIGTEAHMGSSSGSSAHSTPSTPADNGAHSTPSTPADSSAHSTPSTPADSSAHSTPSAPGDNGAHSTPSTPGDSSAHSTPSTPADNGAHSTPSAPADSNAHSTPSTPADNGAHSTPSTPADNGAHSTPSTPGDNGAHSTPSTPGDSSAHSTPSTPADNGAHSTPSAPADSNAHSTPSTPGDNGAHSTPSAPADSNAHSTPSTPADSSAHSTPSAPGDNGAHSTPSAPADSSAHSTPSAPGDNGAHSTPSAPADNGAHSTPSAPGDSNAHSTPSTPADSSAHSTPSTPADSSAHSTPSAPGDNGAHSTPSAPADSSAHSTPSIPGDSSAHSTPSAPADSSAHSTPSAPGDNGAHSTPSTPADNGANGTVLILHDGAAFSAFSGGGLLLCAGALLLHVFVMAVFF
Regarding B1, the Km in [9] worked out at 260 µM.
